From ChEMBL document CHEMBL1132224, “Synthesis and in vitro multidrug resistance modulating activity of a series of dihydrobenzopyrans and tetrahydroquinolines” (J Med Chem, 1999) come the findings set out here.

The nature of data set [1]: Partition coefficient (logP). It counts as physicochemical. The settings on record: octanol/water. The method in brief: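 Computed, not measured: fragmentation method of Ghose et al. on a topological basis. Structures built and minimized with the MM2 force field. Conformation-independent log P values.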
The nature of data set [2]: Lipophilicity (log kw value) was determined. It counts as physicochemical. The settings on record: reversed-phase HPLC, methanol/buffer pH 7.4. In short, it runs like this:
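Reversed-phase HPLC on an RP-8 column (5 µm), eluent methanol/aqueous phase adjusted to pH 7.4 with 1/60 M Soerensen buffer, detection at 254 nm. log k′ measured at 70%, 60% and 50% methanol, then extrapolated to 0% methanol by linear regression to give log kw.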

Data set [3] has as its system CCRF-CEM. The data set can be described thus: The compound was tested for inhibition of P-glycoprotein mediated daunomycin efflux in multidrug resistant CCRF-CEM vcr1000 cells. The settings on record: Homo sapiens. It counts as functional, cell-based. The method in brief:
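Vincristine-selected CCRF-CEM vcr1000 T-lymphoblasts grown in RPMI1640 with 10% FCS, selecting agent removed at least 1 week before use. Cells at 1 × 10^6/mL preloaded with 3.2 µM daunomycin (final) for 30 min at 37 °C, pelleted, then resuspended in 37 °C medium with modulator (eight concentrations, 1:2.5 dilutions, 3 nM–500 µM range). Samples taken at 0, 60, 120, 180 and 240 s into ice-cold stop medium containing verapamil (10 µg/mL final). An exponential fit gives the first-order rate constant (Vmax/Km) as the slope at time zero. Efflux in parental CCRF-CEM cells, set to equal initial fluorescence, is subtracted as passive diffusion. EC50 comes from Vmax/Km versus concentration, as mean ± SD of at least three independent experiments.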

Each structure is given as a SMILES string.

As a reminder, the logP is the decadic logarithm of the partition coefficient of the neutral form, usually between octanol and water. The term EC50 denotes the midpoint of the concentration-response curve. On to `Cc1ccc(C(=O)N2c3ccccc3[C@H](NCc3ccccc3)[C@@H](O)[C@@H]2C)cc1`, for which, in data set [1], the log partition coefficient (logP) came to 4.52. The compound further registered a Log kw in data set [2] of 5.38. In addition, the EC50 in data set [3] was found to be 3.26 µM.
As to `Cc1ccc(C(=O)N2c3ccccc3[C@H](N3CCN(Cc4ccccc4)CC3)[C@@H](O)[C@@H]2C)cc1`, the logP in data set [1] was found to be 4.51. The same compound came in with a Log kw in data set [2] of 6.1. The compound also had a 50% effective concentration (EC50) in data set [3] of 0.43 µM.
For `CC(C)(C)OC(=O)CN[C@H]1c2cc(C#N)ccc2OC(C)(C)[C@@H]1O`, the logP in data set [1] turned out to be 1.79. Besides, the EC50 in data set [3] came to 46.8 µM.
For the compound `CC1(C)Oc2ccc(C#N)cc2[C@H](N2CCN(Cc3ccccc3)CC2)[C@H]1O`, the logP in data set [1] was determined as 3.11. In data set [2], this compound returned a Log kw of 5.53. Further, the half-maximal effective concentration (EC50) in data set [3] was 0.64 µM.
`CCN(CC)CCCC(C)N[C@H]1c2ccccc2N[C@@H](C)[C@@H]1OC(=O)c1ccc(C)cc1` (stereo partly drawn) showed a logP in data set [1] of 4.78. The EC50 in data set [3] came out at 0.34 µM.
In data set [1], `CC(C)(C)OC(=O)CN(Cc1ccccc1)[C@H]1c2cc(C#N)ccc2OC(C)(C)[C@@H]1O` registered a logP of 3.76. In data set [3], this compound registered an EC50 of 2.43 µM.
For the compound `Cc1ccc(C(=O)O[C@H]2[C@H](C)Nc3ccccc3[C@@H]2N2CCCC2)cc1`, in data set [1], the logP was 3.92. In addition, the Log kw in data set [2] came out at 5.47. The EC50 in data set [3] stood at 5.64 µM.
On to `CCN(CC)CCCC(C)N[C@H]1c2ccccc2N(C(=O)c2ccc(C)cc2)[C@@H](C)[C@@H]1O` (stereo partly drawn), for which, in data set [1], the log partition coefficient (logP) worked out at 4.2. This compound also displayed an EC50 in data set [3] of 1.96 µM.
In data set [1], `CN[C@H]1c2cc(C#N)ccc2OC(C)(C)[C@@H]1O` had a logP of 1.24. Further, the midpoint of the response in data set [3], the EC50, lay at 1430 µM.
For `Cc1ccc(C(=O)N2c3ccccc3[C@H](N3CCCC3)[C@@H](O)[C@@H]2C)cc1`, the logP in data set [1] is 3.34. Moreover, the Log kw in data set [2] amounted to 4.2. Moreover, the EC50 in data set [3] is 7.98 µM.
Compound `CC1(C)Oc2ccc(C#N)cc2[C@H](NCc2ccccc2)[C@H]1O` returned a logP in data set [1] of 3.12. The compound also displayed a Log kw in data set [2] of 4.35. In addition, it took 59.1 µM to reach a half-maximal effect in data set [3] (EC50).
